From ChEMBL document CHEMBL1153408, “Molecular modeling studies and in vitro bioactivity evaluation of a set of novel 5-nitro-heterocyclic derivatives as anti-T. cruzi agents” (2009) come the findings set out here.

What all share (format): functional
For assay [1], the system named is Trypanosoma cruzi. In words: Antitrypanosomal activity against Trypanosoma cruzi Y epimastigotes assessed as parasite growth at 1 ug/ml after 24 hrs. The gist of the method: (§1)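 Y strain epimastigotes grown in LIT medium (pH 7.2, 10% FBS, 2% hemoglobin). Compounds dissolved in DMSO and diluted into LIT. Parasites added at an initial 10^6/mL and incubated at 28 °C for 24 h. Cells counted in a Neubauer chamber at 0 h and 24 h, in triplicate. Growth % = (L24 − L0) × 100/L0.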

Assay [2] relates to Trypanosoma cruzi. The assay can be described thus: Antitrypanosomal activity against Trypanosoma cruzi Y epimastigotes assessed as parasite growth at 10 ug/ml after 24 hrs. The gist of the method: as §1
In assay [3] the test system is Trypanosoma cruzi. In words: Antitrypanosomal activity against Trypanosoma cruzi Y epimastigotes assessed as parasite growth at 20 ug/ml after 24 hrs. The procedure, abridged:
as §1

Structures are written as SMILES.

Take `O=C(N/N=C/c1ccc([N+](=O)[O-])s1)c1ccccc1`: the Parasite growth in assay [1] turned out to be 13%. The Activity in assay [2] was 57.3%. For the same molecule, in assay [3], the “Parasite growth over 24 h” value is 0%.
The like results for `O=C(N/N=C/c1ccc([N+](=O)[O-])s1)c1ccc(Cl)cc1` were, in that order, 4%, 0% and 0%.
The corresponding values for `COc1ccc(C(=O)N/N=C/c2ccc([N+](=O)[O-])s2)cc1` are 100%, 0% and 0%.
The corresponding values for `O=C(N/N=C/c1ccc([N+](=O)[O-])o1)c1ccccc1` are 0%, 0% and 0%.
Turning to `NS(=O)(=O)c1ccc(C(=O)N/N=C/c2ccc([N+](=O)[O-])s2)cc1`, the Parasite growth in assay [1] is listed as 16%. Further, the Activity in assay [2] was found to be 18.2%. The “Parasite growth over 24 h” value in assay [3] is 19%.
The corresponding values for `O=C(N/N=C/c1ccc([N+](=O)[O-])o1)c1ccc(Cl)cc1` are 0%, 0% and 0%.
As to `O=C(N/N=C/c1ccc([N+](=O)[O-])s1)c1ccc(C(F)(F)F)cc1`, the Parasite growth in assay [1] worked out at 28.4%. For the same molecule, the Activity in assay [2] was 0%. Moreover, in assay [3], the “Parasite growth over 24 h” value stood at 0%.
For `O=C(N/N=C/c1ccc([N+](=O)[O-])s1)c1ccc(O)cc1`, the Activity in assay [2] worked out at 56.6%.
Regarding `CN(C)c1ccc(C(=O)N/N=C/c2ccc([N+](=O)[O-])s2)cc1`, the Parasite growth in assay [1] is 10%. For the same molecule, the Activity in assay [2] is recorded as 43.6%. In addition, the “Parasite growth over 24 h” value in assay [3] was determined as 0%.
For the molecule `N#Cc1ccc(C(=O)N/N=C/c2ccc([N+](=O)[O-])s2)cc1`, the Activity in assay [2] is 0%.
As for `O=C(Cn1ccnc1[N+](=O)[O-])NCc1ccccc1` [BENZNIDAZOLE], in assay [2], the Activity was determined as 30%. In assay [3], the “Parasite growth over 24 h” value came out at 3%.
